Experimental data from ChEMBL document CHEMBL1153560, “In vitro activities of doripenem and six comparator drugs against 423 aerobic and anaerobic bacterial isolates from infected diabetic foot wounds” (2008).
Values after ≈ are worked out from the molar mass of the structure shown.

Experiments:
Type in all cases: functional
[1] = system: Prevotella bivia; test: Antibacterial activity against Prevotella bivia isolated from patient with diabetic foot infection after 44 to 48 hrs by agar dilution method
Summary of the method: (§1)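 CLSI M11-A7 agar dilution: serial twofold drug dilutions made on the test day and added to molten agar. Spots of 10^5 CFU were applied by replicator, with drug-free control plates inoculated before and after each set. Incubation was 44 to 48 h at 37°C in an anaerobic chamber. MIC was the lowest concentration giving no growth or a marked change in growth versus controls.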

[2] = system: Anaerocolumna aminovalerica; test: Antibacterial activity against Clostridium aminovalericum isolated from patient with diabetic foot infection after 44 to 48 hrs by agar dilution method; summary of the method: as §1
[3] = system: Lacrimispora sphenoides; test: Antibacterial activity against Clostridium sphenoides isolated from patient with diabetic foot infection after 44 to 48 hrs by agar dilution method; summary of the method: as §1
[4] = system: Peptoniphilus asaccharolyticus; test: Antibacterial activity against Peptoniphilus asaccharolyticus isolated from patient with diabetic foot infection after 44 to 48 hrs by agar dilution method; summary of the method: as §1
[5] = system: Klebsiella aerogenes; test: Antibacterial activity against Enterobacter aerogenes isolated from patient with diabetic foot infection assessed as percent resistant isolates after 18 to 24 hrs by broth microdilution method
Summary of the method: (§2)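 Aerobes subcultured on Trypticase soy blood agar, then broth microdilution in cation-adjusted Mueller-Hinton broth. Trays prepared in-house with twofold dilutions and stored at −70°C. Overnight colonies suspended to about 5 × 10^5 CFU/ml final. Read after 18 to 24 h at 37°C. QC strains included S. aureus ATCC 29213 and E. coli ATCC 25922.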

[6] = system: Proteus mirabilis; test: Antibacterial activity against Proteus mirabilis isolated from patient with diabetic foot infection assessed as percent resistant isolates after 18 to 24 hrs by broth microdilution method; summary of the method: as §2
[7] = system: Staphylococcus lugdunensis; test: Antibacterial activity against Staphylococcus lugdunensis isolated from patient with diabetic foot infection after 18 to 24 hrs by broth microdilution method
Summary of the method: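 Subcultured on Trypticase soy blood agar, then broth microdilution in cation-adjusted Mueller-Hinton broth. Trays were made in-house with serial twofold drug dilutions and stored at −70°C. Inoculum was colonies from overnight growth, final approximately 5 × 10^5 CFU/ml. MIC was read after 18 to 24 h at 37°C. QC strains: S. aureus ATCC 29213 and E. coli ATCC 25922.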

[8] = system: Streptococcus agalactiae; test: Antibacterial activity against Streptococcus agalactiae isolated from patient with diabetic foot infection after 18 to 24 hrs by broth microdilution method
Summary of the method: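 Streptococcal isolates were subcultured on Trypticase soy blood agar. Broth microdilution used cation-adjusted Mueller-Hinton broth with lysed horse blood, in in-house trays of serial twofold drug dilutions stored at −70°C. Overnight colonies were suspended to a final inoculum of approximately 5 × 10^5 CFU/ml. MIC was read after 18 to 24 h incubation at 37°C.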

[9] = system: Bacteroides caccae; test: Antibacterial activity against Bacteroides caccae isolated from patient with diabetic foot infection after 44 to 48 hrs by agar dilution method; summary of the method: as §1
[10] = system: Bacteroides stercoris; test: Antibacterial activity against Bacteroides stercoris isolated from patient with diabetic foot infection after 44 to 48 hrs by agar dilution method; summary of the method: as §1
[11] = system: Staphylococcus aureus; test: Antibacterial activity against methicillin-sensitive Staphylococcus aureus isolated from patient with diabetic foot infection assessed as percent resistant isolates after 18 to 24 hrs by broth microdilution method
Summary of the method: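 Isolates grown on Trypticase soy blood agar, then tested by broth microdilution in unsupplemented cation-adjusted Mueller-Hinton broth. In-house trays held serial twofold drug dilutions and were stored at −70°C. Overnight colonies were suspended to a final inoculum near 5 × 10^5 CFU/ml, and trays read after 18–24 h at 37°C. QC strains: S. aureus ATCC 29213, E. coli ATCC 25922.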

[12] = system: Staphylococcus lugdunensis; test: Antibacterial activity against Staphylococcus lugdunensis isolated from patient with diabetic foot infection assessed as percent resistant isolates after 18 to 24 hrs by broth microdilution method; summary of the method: as §2
[13] = system: Bacteroides caccae; test: Antibacterial activity against Bacteroides caccae isolated from patient with diabetic foot infection assessed as percent resistant isolates after 44 to 48 hrs by agar dilution method
Summary of the method: (§3)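 Agar dilution per CLSI M11-A7. Twofold drug dilutions made on the test day and added to molten agar. Replicator-applied inoculum of 10^5 CFU/spot. Drug-free control plates inoculated before and after each drug set. Incubation at 37°C for 44 to 48 h, anaerobic chamber. MIC taken as the lowest concentration giving no growth or a marked change in growth versus controls.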

[14] = system: Bacteroides stercoris; test: Antibacterial activity against Bacteroides stercoris isolated from patient with diabetic foot infection assessed as percent resistant isolates after 44 to 48 hrs by agar dilution method; summary of the method: as §3
[15] = system: Parabacteroides distasonis; test: Antibacterial activity against Parabacteroides distasonis isolated from patient with diabetic foot infection assessed as percent resistant isolates after 44 to 48 hrs by agar dilution method; summary of the method: as §3
[16] = system: Parabacteroides merdae; test: Antibacterial activity against Parabacteroides merdae isolated from patient with diabetic foot infection assessed as percent resistant isolates after 44 to 48 hrs by agar dilution method; summary of the method: as §3
[17] = system: Anaerocolumna aminovalerica; test: Antibacterial activity against Clostridium aminovalericum isolated from patient with diabetic foot infection assessed as percent resistant isolates after 44 to 48 hrs by agar dilution method; summary of the method: as §3
[18] = system: Enterobacter cloacae; test: Antibacterial activity against Enterobacter cloacae isolated from patient with diabetic foot infection after 18 to 24 hrs by broth microdilution method
Summary of the method: (§4)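 Isolates were subcultured on Trypticase soy blood agar and tested by broth microdilution in cation-adjusted Mueller-Hinton broth. In-house trays of twofold drug dilutions were stored at −70°C. Overnight colonies gave a final inoculum of about 5 × 10^5 CFU/ml. Plates were read after 18 to 24 h at 37°C.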

[19] = system: Proteus mirabilis; test: Antibacterial activity against Proteus mirabilis isolated from patient with diabetic foot infection after 18 to 24 hrs by broth microdilution method; summary of the method: as §4
[20] = system: Corynebacterium striatum; test: Antibacterial activity against Corynebacterium striatum isolated from patient with diabetic foot infection after 48 hrs by broth microdilution method
Summary of the method: (§5)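 Isolates were subcultured on Trypticase soy blood agar. Broth microdilution used cation-adjusted Mueller-Hinton broth with lysed horse blood, in-house trays of twofold drug dilutions stored at −70°C. Colonies from overnight growth gave a final inoculum of about 5 × 10^5 CFU/ml. Trays were read after 18 to 24 h at 37°C, up to 48 h for some strains.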

[21] = system: Corynebacterium accolens; test: Antibacterial activity against Corynebacterium accolens isolated from patient with diabetic foot infection after 48 hrs by broth microdilution method; summary of the method: as §5
[22] = system: Clostridium cadaveris; test: Antibacterial activity against Clostridium cadaveris isolated from patient with diabetic foot infection assessed as percent resistant isolates after 44 to 48 hrs by agar dilution method; summary of the method: as §3
[23] = system: Lacrimispora sphenoides; test: Antibacterial activity against Clostridium sphenoides isolated from patient with diabetic foot infection assessed as percent resistant isolates after 44 to 48 hrs by agar dilution method; summary of the method: as §3
[24] = system: Cutibacterium acnes; test: Antibacterial activity against Propionibacterium acnes isolated from patient with diabetic foot infection assessed as percent resistant isolates after 44 to 48 hrs by agar dilution method; summary of the method: as §3
[25] = system: Anaerococcus vaginalis; test: Antibacterial activity against Anaerococcus vaginalis isolated from patient with diabetic foot infection after 44 to 48 hrs by agar dilution method; summary of the method: as §1
[26] = system: Anaerococcus vaginalis; test: Antibacterial activity against Anaerococcus vaginalis isolated from patient with diabetic foot infection assessed as percent resistant isolates after 44 to 48 hrs by agar dilution method; summary of the method: as §3

Row | Compound | MIC50 [1] [µg/mL] | MIC90 [1] [µg/mL] | MIC50 [2] [µg/mL] | MIC90 [2] [µg/mL] | MIC50 [3] [µg/mL] | MIC90 [3] [µg/mL] | MIC50 [4] [µg/mL] | MIC90 [4] [µg/mL] | MIC50 [9] [µg/mL] | MIC90 [9] [µg/mL] | MIC50 [10] [µg/mL] | MIC90 [10] [µg/mL] | Activity [13] [%] | Activity [14] [%] | Activity [15] [%] | Activity [16] [%] | Activity [17] [%] | Activity [22] [%] | Activity [23] [%] | Activity [24] [%] | also measured
1 | C[C@@H](O)[C@H]1C(=O)N2C(C(=O)O)=C(SCCNC=N)C[C@H]12 [IMIPENEM ANHYDROUS] | 0.03 (≈ 0.1 µM) | 0.03 (≈ 0.1 µM) | 0.25 (≈ 0.835 µM) | 2 (≈ 6.68 µM) | 0.25 (≈ 0.835 µM) | 2 (≈ 6.68 µM) | ≤ 0.015 | 0.03 (≈ 0.1 µM) | 0.5 (≈ 1.67 µM) | 1 (≈ 3.34 µM) | 0.5 (≈ 1.67 µM) | 1 (≈ 3.34 µM) | 0 | 0 | 0 | 0 | 0 | 0 | 0 | 0 | Activity [5]: 0%; Activity [6]: 0%; MIC50 [7]: 0.03 µg/mL (≈ 0.1 µM); MIC90 [7]: 0.06 µg/mL (≈ 0.2 µM); MIC50 [8]: ≤ 0.015 µg/mL; MIC90 [8]: ≤ 0.015 µg/mL; Activity [11]: 0%; Activity [12]: 0%; MIC50 [18]: 1 µg/mL (≈ 3.34 µM); MIC90 [18]: 2 µg/mL (≈ 6.68 µM); MIC50 [19]: 0.5 µg/mL (≈ 1.67 µM); MIC90 [19]: 4 µg/mL (≈ 13.4 µM); MIC50 [20]: 0.03 µg/mL (≈ 0.1 µM); MIC90 [20]: 0.125 µg/mL (≈ 0.418 µM); MIC50 [21]: 0.03 µg/mL (≈ 0.1 µM); MIC90 [21]: 0.125 µg/mL (≈ 0.418 µM); MIC50 [25]: ≤ 0.015 µg/mL; MIC90 [25]: 0.03 µg/mL (≈ 0.1 µM); Activity [26]: 0%
2 | C[C@@H](O)[C@H]1C(=O)N2C(C(=O)O)=C(S[C@@H]3CN[C@H](C(=O)N(C)C)C3)[C@H](C)[C@H]12 [MEROPENEM] | 0.06 (≈ 0.156 µM) | 0.125 (≈ 0.326 µM) | 0.06 (≈ 0.156 µM) | 1 (≈ 2.61 µM) | 0.06 (≈ 0.156 µM) | 1 (≈ 2.61 µM) | ≤ 0.015 | 0.125 (≈ 0.326 µM) | 0.25 (≈ 0.652 µM) | 1 (≈ 2.61 µM) | 0.25 (≈ 0.652 µM) | 1 (≈ 2.61 µM) | 0 | 0 | 0 | 0 | 0 | 0 | 0 | 0 | Activity [5]: 0%; Activity [6]: 0%; MIC50 [7]: 0.25 µg/mL (≈ 0.652 µM); MIC90 [7]: 0.5 µg/mL (≈ 1.3 µM); MIC50 [8]: 0.06 µg/mL (≈ 0.156 µM); MIC90 [8]: 0.06 µg/mL (≈ 0.156 µM); Activity [11]: 0%; Activity [12]: 0%; MIC50 [18]: 0.06 µg/mL (≈ 0.156 µM); MIC90 [18]: 0.5 µg/mL (≈ 1.3 µM); MIC50 [19]: 0.06 µg/mL (≈ 0.156 µM); MIC90 [19]: 0.125 µg/mL (≈ 0.326 µM); MIC50 [20]: 0.125 µg/mL (≈ 0.326 µM); MIC90 [20]: 0.25 µg/mL (≈ 0.652 µM); MIC50 [21]: 0.125 µg/mL (≈ 0.326 µM); MIC90 [21]: 0.25 µg/mL (≈ 0.652 µM); MIC50 [25]: 0.03 µg/mL (≈ 0.0782 µM); MIC90 [25]: 0.125 µg/mL (≈ 0.326 µM); Activity [26]: 0%
3 | Cc1ncc([N+](=O)[O-])n1CCO [METRONIDAZOLE] | 4 (≈ 23.4 µM) | 4 (≈ 23.4 µM) | 0.125 (≈ 0.73 µM) | 0.25 (≈ 1.46 µM) | 0.125 (≈ 0.73 µM) | 0.25 (≈ 1.46 µM) | 0.5 (≈ 2.92 µM) | 2 (≈ 11.7 µM) | 0.5 (≈ 2.92 µM) | 1 (≈ 5.84 µM) | 0.5 (≈ 2.92 µM) | 1 (≈ 5.84 µM) | 0 | 0 | 0 | 0 | 0 | 0 | 0 | 100 | MIC50 [25]: 0.5 µg/mL (≈ 2.92 µM); Activity [26]: 0%
